6 compounds from ChEMBL document CHEMBL1125757, “Design of potent protein kinase inhibitors using the bisubstrate approach” (J Med Chem, 1991) can be followed below.

Holding throughout (assay type): protein assay
Assay [1] concerns the target Protein kinase C (PKC). Put plainly: Inhibition of protein kinase C (PKC). A digest of the protocol: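 Reaction mix: protein kinase C (0.5 μg), histone IIIS 60 μg/mL, MgCl2 5 mM, CaCl2 0.5 mM, phosphatidylserine 50 μg/mL, diolein 5 μg/mL, [γ-³²P]ATP 10 μM, Tris/HCl pH 7.5, inhibitor at various concentrations. 30 °C for 7 min, stopped with TCA/BSA, precipitated twice, scintillation counting.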

Assay [2] deals with Protein kinase C (PKC). Nature of the assay: Displacement of ATP from protein kinase C (PKC). Put shortly:
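ATP-competition kinetics: Lineweaver-Burk plots at several inhibitor concentrations, with Ki taken from a secondary plot of apparent Km versus inhibitor concentration. Radiometric [γ-³²P]ATP assay in Tris/HCl pH 7.5 with MgCl2 5 mM, CaCl2 0.5 mM, phosphatidylserine 50 μg/mL, diolein 5 μg/mL and protein kinase C 0.5 μg. Run in triplicate.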

Assay [3] concerns the target T1, cAMP-dependent protein kinase (PKA) (Homo sapiens, UniProt P22694+P17612+P22612). Put plainly: Inhibition of cAMP-dependent protein kinase (PKA). Put shortly: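 Protein kinase A (1 μg) with histone IIA 60 μg/mL, MgCl2 5 mM and [γ-³²P]ATP 10 μM (2000-4000 cpm/pmol) in Tris/HCl pH 7.0, inhibitor at various concentrations. 30 °C for 7 min, stopped with 12% TCA plus BSA carrier, reprecipitated, histone ³²P counted by scintillation.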

The target in assay [4] is T1, cAMP-dependent protein kinase (PKA). Put plainly: Displacement of ATP from protein kinase A (PKA). Put shortly: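 ATP-competition kinetics: Lineweaver-Burk plots at several inhibitor concentrations, with Ki taken from a secondary plot of apparent Km versus inhibitor concentration. Radiometric [γ-³²P]ATP phosphorylation assay in Tris/HCl pH 7.0 with MgCl2 5 mM and protein kinase A 1 μg, 30 °C, stopped with trichloroacetic acid. Run in triplicate.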

Where a SMILES comes first, the peptide text is derived from it. The star is where a group is joined. X1 = CN(C)c1ccc(S(=O)(=O)*)c2ccccc12

In the case of `CC1CNCCN1S(=O)(=O)c1cccc2cnccc12.Cl.Cl` (centres undefined), the IC50 (commonly the concentration that gives 50% inhibition) against Protein kinase C (PKC) [1] was found to be 6 µM. Also, at Protein kinase C (PKC) [2], the Ki – broadly, the dissociation constant of the complex between target and ligand, obtained from inhibition or displacement – was 6 µM.
Turning to `COC(=O)CCNCCNS(=O)(=O)c1cccc2cnccc12`, the IC50 was 2 µM in assay [3] and 20 µM at Protein kinase C (PKC) [1].
Turning to `NCCNS(=O)(=O)c1cccc2cnccc12`, the IC50 in assay [3] was 2 µM; on Protein kinase C (PKC) [1], 7 µM.
`N=C(N)NCCC[C@H](NC(=O)[C@H](CCCNC(=N)N)NC(=O)[C@H](CCCNC(=N)N)NC(=O)[C@H](CCCNC(=N)N)NC(=O)[C@H](CCCNC(=N)N)NC(=O)[C@H](CCCNC(=N)N)NC(=O)[C@H](CO)NC(=O)CCNCCNS(=O)(=O)c1cccc2cnccc12)C(=O)O`: the values for the IC50 (in assay [3]; against Protein kinase C (PKC) [1]) were 0.003 µM and 0.3 µM, respectively. The Ki in assay [4] is 0.004 µM; at Protein kinase C (PKC) [2], 0.1 µM.
In the case of `C[C@H](NC(=O)[C@H](C)NS(=O)(=O)c1ccc(N(C)C)c2ccccc12)C(=O)N[C@@H](C)C(=O)N[C@@H](CCCN=C(N)N)C(=O)N[C@@H](CCCN=C(N)N)C(=O)N[C@@H](CCCN=C(N)N)C(=O)N[C@@H](CCCN=C(N)N)C(=O)O` (X1-AAARRRR-OH), the IC50 (in assay [3]; on Protein kinase C (PKC) [1]) was > 75 µM throughout.
As for `O=S(=O)(c1cccc2cnccc12)N1CCNCC1`, the IC50 in assay [3] was found to be 6 µM; against Protein kinase C (PKC) [1], 12 µM.
